Results: ChEMBL document CHEMBL2390884, “Design, synthesis and antiproliferative activity studies of novel 1,2,3-triazole-dithiocarbamate-urea hybrids” (Eur J Med Chem, 2013)

How the values were obtained:
MGC-803 [1] = assay: Cell cycle arrest in human MGC803 cells assessed as accumulation at G2/M phase at 0.5 uM after 24 hrs by propidium iodide staining-based flow cytometry; type: functional
Method in brief: (§1)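 Exponentially growing MGC-803 cells (5×10^5) treated at 0, 0.25, 0.5 or 1.0 µmol/L for 12 or 24 h; cells collected, fixed in ice-cold 70% ethanol, treated with buffer containing RNAse A and 0.1% Triton X-100, stained with PI; DNA content analysed by flow cytometry to give percentages of cells in G1, S and G2/M phases.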

MGC-803 [2] = assay: Induction of apoptosis in human MGC803 cells assessed as viable cells at 0.5 uM after 12 hrs by AnnexinV-FITC/propidium iodide staining-based flow cytometry (reference value: 91.9 %); type: functional; conditions: MGC-803, 12 h, read-out: Activity
MGC-803 [3] = assay: Cell cycle arrest in human MGC803 cells assessed as accumulation at G0/G1 phase at 0.25 uM after 24 hrs by propidium iodide staining-based flow cytometry; type: functional; method in brief: as §1
MGC-803 [4] = assay: Induction of apoptosis in human MGC803 cells assessed as necrotic cells at 0.5 uM after 12 hrs by AnnexinV-FITC/propidium iodide staining-based flow cytometry (reference value: 2.4 %); type: functional
HEK293 = assay: Cytotoxicity against human HEK293 cells up to 70 uM after 72 hrs by MTT assay; type: cell-based; conditions: hek293, 72 h
Method in brief: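 HEK293 cells seeded at 5×10^3 per well, grown 24 h at 37°C, then medium replaced with compound-containing medium over a concentration range; 72 h exposure; MTT (5 mg/mL stock) added for 4 h at 37°C, formazan dissolved in DMSO, absorbance read at 570 nm. Triplicate per concentration, experiment repeated three times.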

MGC-803 [5] = assay: Cell cycle arrest in human MGC803 cells assessed as accumulation at G2/M phase after 12 to 24 hrs by propidium iodide staining-based flow cytometry; type: functional; method in brief: as §1
MGC-803 [6] = assay: Cell cycle arrest in human MGC803 cells assessed as accumulation at S phase at 1 uM after 24 hrs by propidium iodide staining-based flow cytometry; type: functional; method in brief: as §1
MGC-803 [7] = assay: Cell cycle arrest in human MGC803 cells assessed as reduction in S phase accumulation after 12 to 24 hrs by propidium iodide staining-based flow cytometry; type: functional; method in brief: as §1
MGC-803 [8] = assay: Cell cycle arrest in human MGC803 cells assessed as accumulation at S phase at 0.25 uM after 12 hrs by propidium iodide staining-based flow cytometry; type: functional; method in brief: as §1
MGC-803 [9] = assay: Cell cycle arrest in human MGC803 cells assessed as accumulation at S phase at 0.25 uM after 24 hrs by propidium iodide staining-based flow cytometry; type: functional; method in brief: as §1
MGC-803 [10] = assay: Cytotoxicity against human MGC803 cells after 72 hrs by MTT assay; type: functional, cell-based; conditions: MGC-803, 72 h

## CC(C)NC(=O)N1CCN(C(=S)SCc2cn(Cc3ccc(F)cc3)nn2)CC1
MGC-803 [1]
  Activity: 69.88%
MGC-803 [2]
  viability at 0.5 µM: 80.1%
MGC-803 [3]
  Activity: 13.78%
MGC-803 [4]
  Activity: 0.8%
HEK293
  Activity: Non-toxic
MGC-803 [5]
  Activity: Dose-dependent effect
MGC-803 [6]
  Activity: 15.91%
MGC-803 [7]
  Activity: Dose-dependent effect
MGC-803 [8]
  Activity: 40.91%
MGC-803 [9]
  Activity: 25.21%
MGC-803 [10]
  IC50: 760 nM
